Experiments:
[1] = biological target: T1, Alpha amylase (Homo sapiens, UniProt P0DUB6); test: Inhibition of alpha-amylase (unknown origin)
T1 sequence (P0DUB6 whole entry): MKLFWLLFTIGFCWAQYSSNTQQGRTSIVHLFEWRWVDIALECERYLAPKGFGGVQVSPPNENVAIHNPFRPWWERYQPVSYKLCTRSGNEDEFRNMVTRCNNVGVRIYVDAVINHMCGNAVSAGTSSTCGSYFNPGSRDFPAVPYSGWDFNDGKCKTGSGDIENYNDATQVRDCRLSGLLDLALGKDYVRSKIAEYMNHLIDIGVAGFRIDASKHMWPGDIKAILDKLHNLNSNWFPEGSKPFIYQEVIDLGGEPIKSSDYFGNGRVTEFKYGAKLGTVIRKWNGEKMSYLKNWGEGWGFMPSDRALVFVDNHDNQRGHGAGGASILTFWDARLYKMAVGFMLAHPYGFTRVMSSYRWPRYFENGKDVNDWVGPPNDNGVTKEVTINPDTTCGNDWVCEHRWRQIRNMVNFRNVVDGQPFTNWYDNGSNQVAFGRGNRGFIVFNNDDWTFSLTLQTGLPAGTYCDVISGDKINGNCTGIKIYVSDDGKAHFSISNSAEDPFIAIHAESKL

[2] = Inhibition of alpha glucosidase (unknown origin); design: species or system Homo sapiens
[3] = Cytotoxicity against human HepG2 cells assessed as reduction in cell viability incubated for 24 hrs by CCK8 assay; format: toxicity, cell-based
[4] = Competitive inhibition of alpha glucosidase (unknown origin) using pNPG as substrate by Dixon plot analysis; design: species or system Homo sapiens
Summary of the method: (§1)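 Inhibition kinetics used a slightly modified, previously described method. Reciprocal velocity was plotted against inhibitor concentration at several fixed substrate concentrations (Dixon plot). The competitive constant (Ki) and noncompetitive constant (αKi) were read from this plot.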

[5] = species on record: Homo sapiens; test: Mixed type of inhibition of alpha glucosidase (unknown origin) using pNPG as substrate by Lineweaver-Burk plot analysis
Summary of the method: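 Reaction velocity was measured across a range of substrate concentrations at several inhibitor concentrations. The data were plotted as 1/V versus 1/[S] and fitted linearly (Lineweaver–Burk). The quadrant where the lines intersect assigned the inhibition type, and the enzyme Km was derived from the same plot.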

[6] = species on record: Homo sapiens; test: Non-competitive inhibition of alpha glucosidase (unknown origin) using pNPG as substrate by Dixon plot analysis; summary of the method: as §1

| Structure (SMILES) | IC50 [1] [µM] | IC50 [2] [µM] | Ki [4] [µM] | Km [5] [µM] | alphaKi [6] [µM] | CC50 at 24 h [3] [µM] |
| --- | --- | --- | --- | --- | --- | --- |
| Cc1ccc(S(=O)(=O)Oc2ccc(/C=N/NC(=O)c3ccc(O)cc3)cc2)cc1 | > 200 | > 200 | – | – | – | – |
| Cc1ccc(S(=O)(=O)Oc2ccc(/C=N/NC(=O)Cc3ccccn3)cc2)cc1 | > 200 | > 200 | – | – | – | – |
| Cc1ccc(S(=O)(=O)Oc2ccc(/C=N/NC(=O)c3nc4ccccc4[nH]3)cc2)cc1 | > 200 | 168 | – | – | – | – |
| Cc1ccc2occ(/C=N/NC(=O)c3cc4ccccc4[nH]3)c(=O)c2c1 | > 200 | 2.52 | 1.98 | 930 | 2.75 | > 200 |
| C[C@H]1O[C@H](O[C@H]2[C@H](O)[C@@H](O)[C@@H](O[C@H]3[C@H](O)[C@@H](O)C(O)O[C@@H]3CO)O[C@@H]2CO)[C@H](O)[C@@H](O)[C@@H]1N[C@H]1C=C(CO)[C@@H](O)[C@H](O)[C@H]1O (some centres not stated) [ACARBOSE] | – | 8.06 | – | – | – | – |

Further lines, with some results ahead:

| IC50 [1] [µM] | IC50 [2] [µM] | Ki [4] [µM] | Km [5] [µM] | alphaKi [6] [µM] | Structure (SMILES) | CC50 at 24 h [3] [µM] |
| --- | --- | --- | --- | --- | --- | --- |
| > 200 | 32.5 | – | – | – | O=C(N/N=C/c1coc2ccccc2c1=O)c1nc2ccccc2[nH]1 | > 200 |
| 128.1 | 6.49 | – | – | – | O=C(N/N=C/c1coc2ccccc2c1=O)c1cc2ccccc2[nH]1 | > 200 |
| 151.46 | 22.6 | – | – | – | O=C(N/N=C/c1coc2ccc(O)cc2c1=O)c1cc2ccccc2[nH]1 | > 200 |
